bCat KO growth: primary screen for growth suppressors in beta-catenin knockout HCT116 cells (colon tumor, human); HCT116 beta-catenin knockout viability, CellTiter-Glo, 60 h; hits give low values; viability, % at 10 µM; 140,000 compounds, 1.5% hits; AID 818, 2007;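 active means viability at or under a set limit, the compound median less 4 SD, cut at about 6% in these data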
HUVEC inhibit: inhibitors of HUVEC proliferation, primary screen, cell-based, 384-well | CellTiter-Glo luminescence, 72 h; hits give low values | viability, % at 10 µM (by protocol) | 86,000 compounds, 1.1% hits | AID 648, 2007;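 active means viability at or below 30%; inactive means viability above 30%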
HCT116 PTEN-null: growth suppression of PTEN-null HCT116, primary screen, cell-based, CellTiter-Glo. HCT116 PTEN-null viability, 60 h; hits give low values. viability, % at 10 µM. 140,000 compounds, 1.2% hits. AID 827, 2007;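 active means viability at or below a set limit, 4 SD under the median of all tested compounds, cut at about 3.7% in these data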;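 further: PTEN knockout HCT116 line with beta catenin targeted HCT116 as companion control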
Lung fibro prol: antiproliferative effect on LL 47 fibroblasts – human, LL 47 cells, CellTiter-Glo luminescence, primary screen; viability, % at 10 µM; 85,000 compounds, 1.1% hits; LL 47 human lung fibroblast viability, ATP luminescence; hits give low values;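 active means viability at or below 50% in the single dose screen; inactive means viability above 50%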;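 further: compound exposure lasted 72 h before the ATP readout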
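Test system: LL 47 human lung fibroblasts / Quantity: 1,150 cells in each well / Medium: IMEM growth medium with 15% fetal bovine serum / Incubation: 72 h compound exposure at 37 °C after overnight plating / Detection: CellTiter-Glo luminescence measuring cellular ATP / Read-out: % viability versus median cells-only luminescence / Benchmarks: cell-only wells, no compound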
H69AR inhibit: proliferation blockers of H69AR lung cancer cells, primary screen, cell-based, human, 86K library; AID 598, 2007; viability, % at 10 µM; 85,000 compounds, 6% hits; H69AR lung tumor viability, ATP luminescence, 72 h; hits give low values;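 active means viability at or below 40%; inactive means viability above 40%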;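 further: multidrug resistant small cell line overexpressing MRP-1 efflux transporter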
A number is an active result; n = inactive; x = no result given. Only a selection was taken, and hits are over-represented in it overall.

SMILES	bCat KO growth	HUVEC inhibit	HCT116 PTEN-null	Lung fibro prol	H69AR inhibit
CN(c1ccccc1C(=O)O)S(C)(=O)=O	n	n	n	n	n
CC(Nc1ccc(Cl)cc1)c1cc(Cl)ccc1O (centres undefined)	n	n	n	n	39
CCOC(=O)COc1ccc(Br)cc1C1NC(=O)NC(C)=C1C(=O)NCc1ccccc1 (centres undefined)	n	n	n	n	n
COc1ccc2cc(/C=C/C(=O)c3ccco3)c(Cl)nc2c1	n	n	n	n	16
O=C(CNC(=O)COc1ccccc1)NCc1ccccc1F	n	x	n	x	x
O=c1c2cn[nH]c2[nH]c(=S)n1-c1cccc(Cl)c1	n	x	n	x	x
O=C(CSc1ccc2nnc(-c3ccc(Cl)cc3)n2n1)N1CCCc2ccccc21	2.4	x	2.2	x	x
CCOc1ccccc1C(=O)Nc1ccc(-c2nnc(-c3ccc(C)cc3)o2)cc1	x	n	x	n	n
CCCCNC(=O)C(CC)Sc1nc2sc(C(=O)OC)c(C)c2c(=O)n1N (centres undefined)	n	x	n	x	x
OC(CNCCc1ccc(C(F)(F)F)cc1)COc1cccc2ccccc12 (centres undefined)	1.7	x	1.7	x	x
Nc1ccc(O)c(-c2nc3ccccc3s2)c1	n	n	3.4	n	n
CC(C)(C)c1ccc(Cn2nnc3c(=O)[nH]c(C4CCCN(C(=O)Cc5cccs5)C4)nc32)cc1 (centres undefined)	n	n	n	n	17
CCOC(=O)Cc1ccc2sc(-c3ccccc3)nc2c1	n	x	n	x	x
Cc1nc(SCC(=O)Nc2ccc(F)cc2)c2oc3ccccc3c2n1	n	n	n	n	n
CN(C)S(=O)(=O)c1ccc2[nH]cc(/C=C/c3nc4ccccc4c(=O)n3-c3ccccc3)c2c1	n	n	n	n	37
C/C(=N\NC(=O)C(C)Oc1ccc([N+](=O)[O-])cc1)c1ccccn1 (centres undefined)	4.6	x	n	x	x
CC1=C(C(=O)OCc2ccccc2)C(c2ccc(Cl)cc2Cl)NC(=O)N1CCCC(=O)O (centres undefined)	n	x	n	x	x
N#CC1=C(SCC(=O)NC23CC4CC(CC(C4)C2)C3)NC(=O)C(C#N)C12CCCCC2 (centres undefined)	n	n	n	n	9.1
CCN(C(=S)NC(=O)CCc1ccccc1)c1ccccc1	n	x	n	x	x
COCCNC(=O)c1c(N)n(-c2ccccc2)c2nc3ccccc3nc12	n	n	n	n	n
CCOC(=O)c1ccc(NC(=S)N2CCSC2c2ccc(Br)cc2)cc1 (centres undefined)	n	x	n	x	x
Cc1nc(SCC(=O)Nc2ccccc2)c2oc3ccccc3c2n1	n	n	n	n	12
CCOC(=O)c1ccc(N=C2C(=S)N(c3ccc(C(=O)OCC)cc3)C(=N)N2/N=C/c2ccccc2)cc1	n	n	n	n	0.9
CCCCNc1ncnc2c1cnn2-c1ccc(Cl)cc1	n	n	n	n	19
N#C/C(C(=O)N1CCOCC1)=C1/SC(Cc2ccccc2Cl)C(=O)N1c1ccccc1 (centres undefined)	n	x	n	x	x
SMILES	bCat KO growth	HUVEC inhibit	HCT116 PTEN-null	Lung fibro prol	H69AR inhibit
Oc1[nH]c2ccccc2c1C=Nc1ccc2c(c1)OCO2	n	x	n	x	x
COC(=O)c1sc(NC(=O)c2cnccn2)c(C(=O)OC)c1C	x	n	x	n	40
CC(C)C1CC(CCNCc2ccc(N(C)C)cc2)(c2ccccc2)CCO1 (centres undefined)	2.3	x	2.6	x	x
COc1ccc2c(c1)CCc1c(C(=O)Nc3ccn(Cc4ccc(C)cc4)n3)noc1-2	n	n	n	n	10
O=C(CCSc1nc(-c2ccc3c(c2)OCO3)cc(C(F)(F)F)n1)NCc1ccco1	n	n	n	n	33
Cc1[nH]c2ccccc2c1C(O)CN1CCN(c2cccc(C(F)(F)F)c2)CC1 (centres undefined)	n	2.4	n	43	1.3
CCOC(=O)N1CCC(NC(=O)CCc2c(C)nc3c(c(C)nn3C(C)(C)C)c2C)CC1	n	n	n	n	n
CC(C)n1cc(NC(=O)c2cc(-c3ccccc3)on2)cn1	n	n	n	n	21
COc1ccccc1NC(=O)COc1ccc(/C=N/NC(=O)CSCc2cc(C)cc(C)c2)cc1	n	x	n	x	x
O=C(CCc1ccc(S(=O)(=O)NCc2ccccc2)cc1)NCC1CCCO1 (centres undefined)	n	x	n	x	x
c1ccc(-c2oc3ncnc(NCCN4CCOCC4)c3c2-c2ccccc2)cc1	n	n	n	n	36
COc1ccc(Nc2nc(N)nc(CN3CCC(Cc4ccccc4)CC3)n2)cc1	n	n	n	n	n
c1ccc(CNc2nc3ccccc3[nH]2)cc1	n	n	n	n	n
C=CCOc1nc2c(c(=O)n(C)c(=O)n2C)n1Cc1ccc(Cl)cc1	n	n	n	n	n
Cc1ccc2sc(NNC(=O)c3cc(-c4cccs4)nc4ccccc34)nc2c1C	4.8	x	n	x	x
O=C(N/N=C/c1ccc(Br)cc1)c1ccccc1-n1cccc1	n	n	n	n	21
COc1ccc(OCc2cccc(C(=O)Nc3ccc(CN4CCCCC4)cc3)c2)cc1	n	x	n	x	x
O=C(COC(=O)c1ccc(Cl)c(S(=O)(=O)N2CCc3ccccc3C2)c1)Nc1ncc(Cl)cc1Cl	n	x	n	x	x
COC(=O)c1nn(-c2ccccc2)nc1-c1nn(-c2ccccc2)nc1C(=O)OC	n	n	n	n	26
COc1ccccc1C(N)=S	n	x	n	x	x
c1ccc(CCN2CCN(c3ncnc4c3cnn4-c3ccccc3)CC2)cc1	n	n	n	n	34
CCC(C)[C@@H](NC(=O)OC(C)(C)C)c1nnc(S(=O)(=O)Cc2cccc(C)c2)o1 (some centres undefined)	n	n	n	6.2	1.6
CN1CCN(c2cc(-c3ccccc3)nc3cc(-c4ccc(F)cc4)nn23)CC1	3.8	x	1.3	x	x
CN(C)c1ccc(C(=O)c2ccccc2)cc1	n	n	n	n	n
Cc1cc(NC(=O)CN2CC3CC(C2)c2cccc(=O)n2C3)nc2c1c(=O)oc1ccccc12 (centres undefined)	x	n	x	n	n
SMILES	bCat KO growth	HUVEC inhibit	HCT116 PTEN-null	Lung fibro prol	H69AR inhibit
Cc1ccc(NS(=O)(=O)c2ccc(OCC(=O)NCc3ccncc3)cc2)cc1	n	x	n	x	x
COC(=O)c1ccc(-c2ncc(-c3cccc4ccccc34)o2)cc1	n	n	n	n	36
COc1ccccc1C1Nc2cccc3cccc(c23)N1	n	n	n	n	n
COc1ccc2oc3cc(C)[n+]([O-])c(-c4ccc(Cl)cc4)c3c2c1	n	x	n	x	x
COc1ccc(C(=O)C(CCCCC(CN(C)C)C(=O)c2ccc(OC)cc2)CN(C)C)cc1 (centres undefined)	n	x	n	x	x
CCN1CCN(c2cc(C(C)(C)C)nc3c(-c4ccccc4)c(C)nn23)CC1	n	3.2	n	9.8	38
CN1CCN(c2ccccc2NC(=O)c2cccc(OCc3ccccc3)c2)CC1	n	8.2	n	n	11
Cn1c(=O)c(C(=O)Nc2ccccn2)c(O)c2ccccc21	n	n	n	n	19
COc1ccc(NC(=O)CN2CCC(Cc3ccccc3)CC2)cc1S(=O)(=O)N1CCOCC1	n	x	n	x	x
CC(C)(C)c1ccc(O)c(/C=N\O)c1	n	n	n	n	25.1
